{"source": "ChEMBL document CHEMBL2169769", "about": "“Synthesis and biological characterization of protease-activated prodrugs of doxazolidine” (J Med Chem, 2012)", "key": {"[1]": {"assay": "Cytotoxicity against human L3.3 cells incubated for 24 hrs measured after 5 day", "format": "functional, cell-based", "procedure,_shortened": "(§1)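 Cells seeded 1000/well, adhered overnight, then serum-free medium with or without plasmin, trypsin, cathepsin B or papain (0.2 U/well), aprotinin (5 µM) or protease inhibitor cocktail (1X). Prodrug 2000–1 nM final, 24 h; then complete medium up to 5 days or control 80% confluence. Formalin fixed, crystal violet, A582; % of control fit to variable-slope sigmoid for IC50.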"}, "[2]": {"assay": "Prodrug conversion assessed as release dozax at 50 uM at pH 7.4 in PBS buffer in absence of human plasmin after 24 hrs by RP-HPLC", "format": "ADME", "conditions": "pH 7.4, 24 h; call rule not given here", "procedure,_shortened": "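Enzyme-free control: 50 µM prodrug in PBS at 37 °C over 24 h, RP-HPLC monitoring dox at 480 nm.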"}, "MCF7 [3]": {"tested_on": "MCF7", "assay": "Drug uptake in human MCF7 cells increase in compound uptake-induced anthracycline fluorescence in presence of plasmin at 0.5 uM after 4 to 5 hrs by flow cytometry relative to untreated control", "format": "ADME, cell-based", "conditions": "mcf7, 0.5 µM", "procedure,_shortened": "(§2)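 MCF-7 or MiaPaCa-2 plated 250,000/well, adhered overnight, switched to serum-free medium with 0.5 µM prodrug alone or plus 0.2 U human plasmin (final) for up to 5 h. Trypsinised cells read by flow cytometry (FL3) for anthracycline fluorescence; mean values expressed as fold over untreated cells.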"}, "BXPC-3 [4]": {"tested_on": "BXPC-3", "assay": "Cytotoxicity against human BxPC3 cells incubated for 24 hrs measured after 5 days in presence of 0.2 U human plasmin", "format": "functional, cell-based", "procedure,_shortened": "as §1"}, "MIA PaCa-2 [5]": {"tested_on": "MIA PaCa-2", "assay": "Cytotoxicity against human MIAPaCa2 cells incubated for 24 hrs measured after 5 days in presence of complete protease inhibitor cocktail", "format": "functional, cell-based", "procedure,_shortened": "as §1"}, "MIA PaCa-2 [6]": {"tested_on": "MIA PaCa-2", "assay": "Cytotoxicity against human MIAPaCa2 cells incubated for 24 hrs measured after 5 days in presence of 0.2 U plasmin", "format": "functional, cell-based", "procedure,_shortened": "as §1"}, "MCF7 [7]": {"tested_on": "MCF7", "assay": "Drug uptake in human MCF7 cells increase in compound uptake-induced anthracycline fluorescence in absence of plasmin at 0.5 uM up to 5 hrs by flow cytometry relative to untreated control", "format": "ADME, cell-based", "conditions": "mcf7, 5 h", "procedure,_shortened": "as §2"}, "BXPC-3 [8]": {"tested_on": "BXPC-3", "assay": "Cytotoxicity against human BxPC3 cells incubated for 24 hrs measured after 5 days", "format": "functional, cell-based", "procedure,_shortened": "as §1"}, "Homo sapiens [9]": {"species": "Homo sapiens", "assay": "Selectivity ratio of Kcat of human plasmin to Kcat of human cathepsin B", "procedure,_shortened": "(§3)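 Michaelis–Menten kinetics with human enzymes and substrate at 10–400 µM, 37 °C. Plasmin: 0.2 U in PBS pH 7.4 for 4 min. Cathepsin B: 0.08 U in PBS with 10 mM N-acetylcysteine, pH 6.5, for 20 min. Quenched with ethanol, held at −20 °C ≥2 h, centrifuged. Dox release read by RP-HPLC at 480 nm. Rates (µM/min) fit by non-linear least squares; triplicate.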"}, "[10]": {"target": "Cathepsin B (Homo sapiens) (UniProt P07858)", "assay": "Activity of human cathepsin B assessed as enzyme catalytic efficiency for compound hydrolysis at 50 uM at pH 6.5 in PBS buffer containing 10 mM N-acetylcysteine by RP-HPLC", "procedure,_shortened": "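Michaelis-Menten kinetics, substrate 10–400 µM at 37 °C. Plasmin: 0.2 U, PBS pH 7.4, 4 min. Cathepsin B: 0.08 U, PBS-NAC pH 6.5, 20 min. Quenched with equal volume ethanol, −20 °C ≥2 h, centrifuged, supernatant RP-HPLC at 480 nm. Rates (µM/min) fit by non-linear least squares; triplicates.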"}, "MIA PaCa-2 [11]": {"tested_on": "MIA PaCa-2", "assay": "Cytotoxicity against human MIAPaCa2 cells incubated for 24 hrs measured after 5 days in presence of 0.2 U cathepsin B", "format": "functional, cell-based", "procedure,_shortened": "as §1"}, "[12]": {"target": "Cathepsin B (Homo sapiens) (UniProt P07858)", "assay": "Activity of human cathepsin B assessed as compound hydrolysis measuring enzyme specific activity at 50 uM at pH 6.5 in PBS buffer containing 10 mM N-acetylcysteine by RP-HPLC", "procedure,_shortened": "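Specific activity from hydrolysis time courses at 37 °C with 50 µM substrate. Plasmin in PBS pH 7.4; cathepsin B diluted two-fold in PBS-NAC, reacted in PBS-NAC (10 mM N-acetylcysteine) pH 6.5. Ethanol-quenched aliquots, protein precipitated at −20 °C, RP-HPLC at 480 nm tracking dox release. Linear least-squares slope used; 1 U = 1 µM substrate hydrolysed per min.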"}, "Homo sapiens [13]": {"species": "Homo sapiens", "assay": "Selectivity ratio of catalytic efficiency of human plasmin to catalytic efficiency of human cathepsin B", "procedure,_shortened": "as §3"}, "MCF7 [14]": {"tested_on": "MCF7", "assay": "Cytotoxicity against human MCF7 cells incubated for 24 hrs measured after 5 days in presence of 0.2 U trypsin", "format": "functional, cell-based", "procedure,_shortened": "as §1"}, "MIA PaCa-2 [15]": {"tested_on": "MIA PaCa-2", "assay": "Cytotoxicity against human MIAPaCa2 cells incubated for 24 hrs measured after 5 days in presence of 0.2 U papain", "format": "functional, cell-based", "procedure,_shortened": "as §1"}, "[16]": {"assay": "Prodrug conversion assessed as release dozax at 50 uM at pH 7.4 in PBS buffer in presence of human plasmin after 2 hrs by RP-HPLC", "format": "ADME", "conditions": "pH 7.4, 2 h", "procedure,_shortened": "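50 µM prodrug with 1.2 µg/mL human plasmin in PBS pH 7.4 at 37 °C. Samples taken over time, ethanol-quenched, analysed by RP-HPLC at 480 nm for prodrug and dox; repeated runs fit to single-exponential association model.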"}, "MCF7 [17]": {"tested_on": "MCF7", "assay": "Cytotoxicity against human MCF7 cells incubated for 24 hrs measured after 5 days in presence of 0.2 U cathepsin B", "format": "functional, cell-based", "procedure,_shortened": "as §1"}, "Papain (Carica papaya)": {"target": "T1, Papain (Carica papaya) (UniProt P00784)", "T1 sequence (whole entry)": "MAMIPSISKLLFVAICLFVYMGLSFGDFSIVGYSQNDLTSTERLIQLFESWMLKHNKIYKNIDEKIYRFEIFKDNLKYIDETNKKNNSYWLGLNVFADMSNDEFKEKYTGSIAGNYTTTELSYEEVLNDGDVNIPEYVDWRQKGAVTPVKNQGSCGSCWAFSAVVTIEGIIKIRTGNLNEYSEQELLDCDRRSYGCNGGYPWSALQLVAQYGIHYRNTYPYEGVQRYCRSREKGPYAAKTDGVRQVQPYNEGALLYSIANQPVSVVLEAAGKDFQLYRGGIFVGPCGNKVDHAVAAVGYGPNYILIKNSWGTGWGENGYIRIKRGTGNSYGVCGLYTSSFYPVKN", "assay": "Activity of papaya papain assessed as compound hydrolysis measuring enzyme specific activity at 50 uM at pH 6.5 in PBS buffer containing 10 mM N-acetylcysteine by RP-HPLC", "procedure,_shortened": "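50 µM prodrug incubated at 37 °C with enzyme: trypsin in PBS; papain diluted two-fold in PBS-NAC (PBS + 10 mM N-acetylcysteine), reacted in PBS-NAC pH 6.5. Aliquots quenched in equal volume ethanol, −20 °C ≥2 h, centrifuged; supernatant RP-HPLC at 480 nm for substrate loss and dox gain. Slope of linear fit gives activity; 1 U = 1 µM prodrug hydrolysed per min.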"}, "Plasma": {"tested_on": "Plasma", "assay": "Stability in human plasma assessed as doxorubicin production at 50 uM incubated over 24 hrs by RP-HPLC", "format": "ADME, cell-free", "procedure,_shortened": "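Prodrug diluted to 50 µM final in undiluted plasma from healthy human donors, 37 °C for 24 h. Aliquots at 0.25, 1, 3, 8, 12 and 24 h were quenched with equal-volume ethanol and held at −20 °C overnight; protein was spun out. Supernatant run on RP-HPLC; percent prodrug and dox taken from relative 480 nm absorbance, counting all 480 nm species; triplicate.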"}, "[18]": {"assay": "Cytotoxicity against doxorubicin-resistant human NCI-ADR-RES cells incubated for 24 hrs measured after 5 day", "format": "functional, cell-based", "procedure,_shortened": "as §1"}, "[19]": {"assay": "Cytotoxicity against doxorubicin-resistant human NCI-ADR-RES.cells incubated for 24 hrs measured after 5 days in presence of 0.2 U human plasmin", "format": "functional, cell-based", "procedure,_shortened": "as §1"}}}
{"smiles": "COc1cccc2c1C(=O)c1c(O)c3c(c(O)c1C2=O)C[C@@](O)(C(=O)CO)C[C@@H]3O[C@H]1C[C@H]2[C@H](OCN2C(=O)OCc2ccc(NC(=O)[C@H](CCCCN)NC(=O)[C@H](Cc3ccccc3)NC(=O)[C@@H](C)NC(=O)CNC(C)=O)cc2)[C@H](C)O1.O=P(O)(O)O", "values": [{"measurement": "IC50", "setting": "[1]", "result": 251, "unit": "nM"}, {"measurement": "Stability", "setting": "[2]", "result": "Stable"}, {"measurement": "fold change (FC)", "setting": "MCF7 [3]", "result": 7}, {"measurement": "IC50", "setting": "BXPC-3 [4]", "result": 39.8, "unit": "nM"}, {"measurement": "IC50", "setting": "MIA PaCa-2 [5]", "result": 398, "unit": "nM"}, {"measurement": "IC50", "setting": "MIA PaCa-2 [6]", "result": 23.4, "unit": "nM"}, {"measurement": "fold change (FC)", "setting": "MCF7 [7]", "result": 2}, {"measurement": "IC50", "setting": "BXPC-3 [8]", "result": 1000, "unit": "nM"}, {"measurement": "Ratio", "setting": "Homo sapiens [9]", "result": 5}, {"measurement": "Activity", "setting": "[10]", "result": 4.59, "unit": "×10³ /M/s"}, {"measurement": "IC50", "setting": "MIA PaCa-2 [11]", "result": 158, "unit": "nM"}, {"measurement": "Activity", "setting": "[12]", "result": 1040, "unit": "U/mg"}, {"measurement": "Ratio", "setting": "Homo sapiens [13]", "result": "> 3"}, {"measurement": "IC50", "setting": "MCF7 [14]", "result": 31.6, "unit": "nM"}, {"measurement": "IC50", "setting": "MIA PaCa-2 [15]", "result": 69.2, "unit": "nM"}, {"measurement": "Drug metabolism", "setting": "[16]", "result": "Active"}, {"measurement": "IC50", "setting": "MCF7 [17]", "result": 120, "unit": "nM"}, {"measurement": "Activity", "setting": "Papain (Carica papaya)", "result": 890, "unit": "U/mg"}, {"measurement": "Stability", "setting": "Plasma", "result": "Stable"}, {"measurement": "IC50", "setting": "[18]", "result": 912, "unit": "nM"}, {"measurement": "IC50", "setting": "[19]", "result": 11.7, "unit": "nM"}]}
